Reference: ChEMBL document CHEMBL1124174, “Substituted benzamides. 1. Potential nondopaminergic antagonists of chemotherapy-induced nausea and emesis” (J Med Chem, 1988)
Several values for one entry are separate records, joined by “and”; a condition that tells them apart may be missing. Equal values may be shown once.

Assays:
[1] = molecular target: D(2) dopamine receptor (Rattus norvegicus) (UniProt P61169); assay: In vivo antagonism activity against D2 receptor was measured as stereotypy in rat when administered subcutaneously; format: functional, organism-based
Chain of D(2) dopamine receptor (Rattus norvegicus) (P61169 whole entry): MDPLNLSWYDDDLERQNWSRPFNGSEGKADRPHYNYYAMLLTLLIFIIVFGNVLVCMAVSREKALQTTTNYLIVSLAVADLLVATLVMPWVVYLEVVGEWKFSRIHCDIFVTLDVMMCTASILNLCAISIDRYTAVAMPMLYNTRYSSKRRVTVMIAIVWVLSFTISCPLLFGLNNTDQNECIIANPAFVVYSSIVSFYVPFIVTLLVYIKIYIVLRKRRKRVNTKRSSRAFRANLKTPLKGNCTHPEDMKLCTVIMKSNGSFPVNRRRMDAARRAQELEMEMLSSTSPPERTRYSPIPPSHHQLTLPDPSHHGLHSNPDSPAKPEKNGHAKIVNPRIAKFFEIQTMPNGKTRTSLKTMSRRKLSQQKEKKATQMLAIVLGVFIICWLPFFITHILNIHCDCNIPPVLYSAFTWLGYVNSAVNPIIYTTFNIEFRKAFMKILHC
In short: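 Male Long Evans rats (275 g) were dosed sc in dilute aqueous HCl (pH 4.5-5.5) 30 min before apomorphine (1 mg/kg sc).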

[2] = molecular target: D(2) dopamine receptor (Canis lupus familiaris) (UniProt Q9GJU1); assay: In vivo antagonism activity against dopamine D2 receptor was measured as emesis in dog when administered subcutaneously; format: functional, organism-based
Chain of D(2) dopamine receptor (Canis lupus familiaris) (Q9GJU1 whole entry): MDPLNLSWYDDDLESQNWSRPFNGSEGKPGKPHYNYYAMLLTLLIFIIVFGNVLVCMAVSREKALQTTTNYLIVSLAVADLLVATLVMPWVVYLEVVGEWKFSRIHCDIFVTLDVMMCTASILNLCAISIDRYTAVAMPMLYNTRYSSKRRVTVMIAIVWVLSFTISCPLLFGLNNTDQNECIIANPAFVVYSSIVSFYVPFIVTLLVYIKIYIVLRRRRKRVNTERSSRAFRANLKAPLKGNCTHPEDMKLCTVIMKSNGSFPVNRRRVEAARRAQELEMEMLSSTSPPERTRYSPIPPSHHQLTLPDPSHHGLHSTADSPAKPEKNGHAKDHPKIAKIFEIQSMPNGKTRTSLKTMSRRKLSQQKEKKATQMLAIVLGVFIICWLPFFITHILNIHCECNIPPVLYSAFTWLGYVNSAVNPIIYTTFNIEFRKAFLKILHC

Canis familiaris [3] = assay: In vivo antagonism of cisplatin-induced emesis in dog measured as percentage protection for twice the dose of 0.3 mg/kg in 2 dogs; format: functional, Canis lupus familiaris
In short: (§1)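 Nonfasted mature male or female beagles were dosed sc twice, 30 min before and 120 min after cisplatin (3 mg/kg iv; 3 mg/mL in warm 0.9% saline, used immediately). Emesis was observed up to 5 h; events within 2 min counted as one episode. Results were given as mean emetic episodes and % protection versus a dynamic control (historical and concurrent saline means pooled). t test versus saline.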

Mustela putorius furo [4] = assay: In vivo antagonism of cisplatin-induced emesis in ferret measured as percentage protection for twice the dose of 3 mg/kg and in 3 ferrets; format: functional
In short: (§2)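 Nonfasted castrated male Fitch ferrets (1–1.5 kg) had jugular catheters implanted ≥48 h earlier under anesthesia. Compounds or saline were given iv twice, 5 min before and 90 min after cisplatin (12 mg/kg iv; 12 mg/mL in warm 0.9% saline). Emesis was observed up to 4 h; events within 1 min counted as one episode. Results were given as mean emetic episodes and % protection versus a pooled historical/concurrent control. t test versus saline.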

[5] = molecular target: D(2) dopamine receptor (Rattus norvegicus) (UniProt P61169); assay: In vivo antagonistic activity against dopamine D2 receptor was measured as catalepsy in rat when administered subcutaneously; format: functional, organism-based
In short: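 Male Long Evans rats (275 g) received graded sc doses in dilute aqueous HCl (pH 4.5-5.5). They were observed 180 min for catalepsy, scored when the animal stayed stationary ≥15 s on a four-cork template.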

D(2) dopamine receptor = D(2) dopamine receptor (Rattus norvegicus, UniProt P61169); assay: In vitro antagonistic activity against Dopamine receptor D2 was evaluated for the inhibition of [3H]spiperone binding
Chain of D(2) dopamine receptor (P61169 whole entry): as the sequence (P61169 whole entry) above
In short: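 Rat striatal membranes were prepared by differential centrifugation in 50 mM Tris pH 7.4 at 4 °C. Membrane protein (10 mg) was incubated 15 min at 37 °C with 0.1 nM [3H]spiperone and varying competitor concentrations. Buffer: 50 mM Tris HCl pH 7.5, 0.1% ascorbic acid, pargyline, 120 mM NaCl, 5 mM KCl, 2 mM CaCl2, 1 mM MgCl2. (+)-Butaclamol defined nonspecific binding. Bound ligand was collected by filtration and scintillation counted. IC50 by log-logit regression.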

Canis familiaris [6] = assay: in vivo antagonism of cisplatin-induced emesis in dog measured as emetic episodes, twice the dose of 0.3 mg/kg in 2 dogs; format: functional, Canis lupus familiaris
Mustela putorius furo [7] = assay: In vivo antagonism of cisplatin-induced emesis in ferret measured as emetic episodes, twice the dose of 3 mg/kg and in 3 ferrets; format: functional; in short: as §2
Canis familiaris [8] = assay: In vivo antagonism of cisplatin-induced emesis in dog measured as percentage protection for twice the dose of 1 mg/kg in 2 dogs; format: functional, Canis lupus familiaris; in short: as §1
Mustela putorius furo [9] = assay: In vivo antagonism of cisplatin-induced emesis in ferret measured as emetic episodes, twice the dose of 1 mg/kg and in 3 ferrets; format: functional; in short: as §2
Canis familiaris [10] = assay: Antagonism of cisplatin-induced emesis in dog measured as emetic episodes, twice the dose of 0.3 mg/kg in 2 dogs.(in vivo); format: functional, Canis lupus familiaris; in short: as §1
Canis familiaris [11] = assay: Antagonism of cisplatin-induced emesis in dog measured as emetic episodes, twice the dose of 1 mg/kg in 2 dogs.(in vivo); format: functional, Canis lupus familiaris; in short: as §1
Canis familiaris [12] = assay: In vivo protection against cisplatin-induced emesis in dog measured as emetic episodes for twice the dose of 0.1 mg/kg and in 3 […]; format: functional, Canis lupus familiaris
Canis familiaris [13] = assay: In vivo protection against cisplatin-induced emesis in dog measured as emetic episodes for twice the dose of 0.9 mg/kg and in 3 […]; format: functional, Canis lupus familiaris
Mustela putorius furo [14] = assay: Cisplatin-induced emesis in ferret measured as stereotypy […] when administered iv […] twice daily; format: functional
Canis familiaris [15] = assay: In vivo protection against cisplatin-induced emesis in dog measured as percentage protection twice the dose of 0.1 mg/kg and in 3 dogs
Mustela putorius furo [16] = assay: In vivo antagonism of cisplatin-induced emesis in ferret measured as emetic episodes, twice the dose of 0.1 mg/kg and in 3 ferrets; format: functional; in short: as §2
Mustela putorius furo [17] = assay: In vivo antagonism of cisplatin-induced emesis in ferret measured as percentage protection for twice the dose of 3 mg/kg
Mustela putorius furo [18] = assay: In vivo protection against cisplatin-induced emesis in ferret measured as percentage protection for twice the dose of 0.3 mg/kg and in 6 ferrets; format: functional
In short: (§3)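 Nonfasted castrated male Fitch ferrets (1–1.5 kg) carried jugular vein catheters implanted at least 48 h earlier under general anesthesia. Test compound or saline was given iv twice, 5 min before and 90 min after cisplatin (12 mg/kg iv; 12 mg/mL in warm saline). Emesis was watched for 4 h, with events within 1 min counted as one episode. % protection is relative to a pooled historical-plus-concurrent control, with t test versus saline.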

Canis familiaris [19] = assay: In vivo protection against cisplatin-induced emesis in dog measured as emetic episodes for twice the dose of 0.3 mg/kg and in 5 […]; format: functional, Canis lupus familiaris
Canis familiaris [20] = assay: In vivo antagonism of cisplatin-induced emesis in dog measured as emetic episodes, twice the dose of 0.3 mg/kg in 2 dogs; format: functional, Canis lupus familiaris; in short: as §1
Mustela putorius furo [21] = assay: In vivo protection against cisplatin-induced emesis in ferret measured as percentage protection for twice the dose of 2.7 mg/kg and in 0.1 ferrets; format: functional; conditions: in the assay text read “in 3 ferrets” for “in 0.1 ferrets”; in short: as §3
Canis familiaris [22] = assay: In vivo antagonism of cisplatin-induced emesis in dog measured as percentage protection for twice the dose of 0.1 mg/kg in 2 dogs; format: functional, Canis lupus familiaris; in short: as §1
Mustela putorius furo [23] = assay: In vivo protection against cisplatin-induced emesis in ferret measured as emetic episodes for twice the dose of 2.7 mg/kg and in 3 ferrets; format: functional; in short: as §3
Canis familiaris [24] = assay: In vivo antagonism of cisplatin-induced emesis in dog measured as emetic episodes, twice the dose of 1 mg/kg in 2 dogs; format: functional, Canis lupus familiaris; in short: as §1
Mustela putorius furo [25] = assay: In vivo antagonism of cisplatin-induced emesis in ferret measured as emetic episodes, twice the dose of 0.3 mg/kg and in 3 ferrets; format: functional; in short: as §2
Canis familiaris [26] = assay: cisplatin-induced emesis in dog was measured for when administered twice daily; conditions: Canis lupus familiaris
Mustela putorius furo [27] = assay: In vivo protection against cisplatin-induced emesis in ferret measured as emetic episodes for twice the dose of 0.3 mg/kg and in 6 ferrets; format: functional; in short: as §3
Mustela putorius furo [28] = assay: In vivo protection against cisplatin-induced emesis in ferret measured as emetic episodes for twice the dose of 0.1 mg/kg and in 3 ferrets; format: functional; in short: as §3
Mustela putorius furo [29] = assay: In vivo antagonism of cisplatin-induced emesis in ferret measured as percentage protection for twice the dose of 3 mg/kg and […]; format: functional; in short: as §2
Canis familiaris [30] = assay: In vivo antagonism of cisplatin-induced emesis in dog measured as emetic episodes, twice the dose of 0.1 mg/kg in 2 dogs; format: functional, Canis lupus familiaris; in short: as §1
Canis familiaris [31] = assay: In vivo protection against cisplatin-induced emesis in dog measured as percentage protection for twice the dose of 0.1 mg/kg and in 3 […]; format: functional, Canis lupus familiaris
Mustela putorius furo [32] = assay: In vivo protection against cisplatin-induced emesis in ferret measured as percentage protection for twice the dose of 0.1 mg/kg and in 3 ferrets; format: functional; in short: as §3
Mustela putorius furo [33] = assay: In vivo protection against cisplatin-induced emesis in ferret measured as percentage protection for twice the dose of 0.9 mg/kg and in 6 ferrets; format: functional; in short: as §3
Mustela putorius furo [34] = assay: In vivo protection against cisplatin-induced emesis in ferret measured as p emetic episodes for twice the dose of 0.9 mg/kg and in 6 ferrets; format: functional; in short: as §3
Canis familiaris [35] = assay: In viov antagonism of cisplatin-induced emesis in dog measured as percentage protection for twice the dose of 1 mg/kg in 2 dogs; format: functional, Canis lupus familiaris; in short: as §1
Mustela putorius furo [36] = assay: In vivo antagonism of cisplatin-induced emesis in ferret measured as percentage protection for twice the dose of 1 mg/kg and in 3 ferrets; format: functional; conditions: 1 mg/kg; in short: as §2
Mustela putorius furo [37] = assay: In vivo antagonism of cisplatin-induced emesis in ferret measured as percentage protection for twice the dose of 0.3 mg/kg and in 3 ferrets; format: functional; conditions: 0.3 mg/kg; in short: as §2

CCN(CC)CCNC(=O)c1cc(Cl)c(N)cc1OCC(=O)Cc1ccccc1
ED50 [1]: > 40 mg/kg | ED50 [2]: > 3 mg/kg | Protection (Canis familiaris [3]): 0% | Protection (Mustela putorius furo [4]): 100% | ED50 [5]: > 40 mg/kg | IC50 (D(2) dopamine receptor): > 1000 nM | Emetic episodes (Canis familiaris [6]): 13 | Emetic episodes (Mustela putorius furo [7]): 0

CCN(CC)CCNC(=O)c1cc(Cl)c(N)cc1OCCC(C)OC (stereo not drawn)
ED50 [1]: > 40 mg/kg | ED50 [2]: > 3 mg/kg | Protection (Canis familiaris [3]): 28% | Protection (Mustela putorius furo [4]): 82% | ED50 [5]: > 40 mg/kg | IC50 (D(2) dopamine receptor): > 1000 nM | Protection (Canis familiaris [8]): 88% | Emetic episodes (Mustela putorius furo [9]): 4.3 | Protection (Mustela putorius furo [9]): 42% | Emetic episodes (Canis familiaris [10]): 8.5 | Emetic episodes (Canis familiaris [11]): 1.5 | Emetic episodes (Mustela putorius furo [7]): 1.3

CCN(CC)CCNC(=O)c1cc(Cl)c(N)cc1OC(C)C(C)=O (stereo not drawn) [BATANOPRIDE]
ED50 [1]: > 40 mg/kg | Emetic episodes (Canis familiaris [12]): 5 | Emetic episodes (Canis familiaris [13]): 0 | ED50 (Mustela putorius furo [14]): 0.14 mg/kg | Protection (Canis familiaris [15]): 58% | ED50 [2]: > 3 mg/kg | Emetic episodes (Mustela putorius furo [16]): 3.3 | Protection (Mustela putorius furo [17]): 90% | Protection (Mustela putorius furo [18]): 64% | Emetic episodes (Canis familiaris [19]): 1.6 | Protection (Canis familiaris [3]): 87% | Emetic episodes (Canis familiaris [20]): 1.5 | Protection (Mustela putorius furo [21]): 96% | ED50 [5]: > 40 mg/kg | Protection (Canis familiaris [22]): 60% | IC50 (D(2) dopamine receptor): > 1000 nM | Protection (Canis familiaris [8]): 96% | Emetic episodes (Mustela putorius furo [23]): 0.3 | Emetic episodes (Canis familiaris [24]): 0.5 | Emetic episodes (Mustela putorius furo [25]): 1 | ED50 (Canis familiaris [26]): 0.05 mg/kg | Emetic episodes (Mustela putorius furo [27]): 2.5 | Emetic episodes (Mustela putorius furo [28]): 3.3 | Protection (Mustela putorius furo [29]): 96% and 54% | Emetic episodes (Canis familiaris [30]): 0.5 | Protection (Canis familiaris [31]): 86% and 100% | Protection (Mustela putorius furo [32]): 53% | Emetic episodes (Mustela putorius furo [7]): 0.3 | Protection (Mustela putorius furo [33]): 93% | Emetic episodes (Mustela putorius furo [34]): 0.5

CCN(CC)CCNC(=O)c1cc(Cl)c(N)cc1OC(C)C(C)O (stereo in doubt; 8g)
Protection (Canis familiaris [35]): 100% | Protection (Mustela putorius furo [36]): 82% | Protection (Mustela putorius furo [37]): 49% | Protection (Canis familiaris [3]; 0.3 mg/kg): 100% | Emetic episodes (Canis familiaris [20]; 0.3 mg/kg): 0 | Protection (Mustela putorius furo [4]; 3 mg/kg): 86% | Protection (Canis familiaris [22]): 62% | IC50 (D(2) dopamine receptor): > 1000 nM | Emetic episodes (Canis familiaris [24]): 0 | Emetic episodes (Mustela putorius furo [9]; 1 mg/kg): 1.3 | Emetic episodes (Mustela putorius furo [25]; 0.3 mg/kg): 0.7 | Emetic episodes (Canis familiaris [30]): 4 | Emetic episodes (Mustela putorius furo [7]; 3 mg/kg): 1
